The values below come from ChEMBL document CHEMBL1154186, “Synthesis, kinase inhibitory potencies, and in vitro antiproliferative evaluation of new Pim kinase inhibitors” (J Med Chem, 2009).

For assay [1], the target named is Mitogen-activated protein kinase 14 (Homo sapiens) (UniProt Q16539). Briefly: Inhibition of p38alpha assessed as residual enzyme activity at 10 uM relative to untreated control. The essentials:
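p38γ and p38δ MAPK run at 5 µM [γ-33P]ATP, and p38α at 50 µM, each with 10 mM Mg acetate. Buffer 50 mM Tris/HCl pH 7.5, 0.1 mM EGTA, 0.1% 2-mercaptoethanol. 10 µM compound, 30 min at 21 °C. P81 filter capture. Residual activity relative to control, duplicates.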

Assay [2] deals with T1, Mitogen-activated protein kinase 15 (Homo sapiens) (UniProt Q8TD08).
T1 sequence (whole entry): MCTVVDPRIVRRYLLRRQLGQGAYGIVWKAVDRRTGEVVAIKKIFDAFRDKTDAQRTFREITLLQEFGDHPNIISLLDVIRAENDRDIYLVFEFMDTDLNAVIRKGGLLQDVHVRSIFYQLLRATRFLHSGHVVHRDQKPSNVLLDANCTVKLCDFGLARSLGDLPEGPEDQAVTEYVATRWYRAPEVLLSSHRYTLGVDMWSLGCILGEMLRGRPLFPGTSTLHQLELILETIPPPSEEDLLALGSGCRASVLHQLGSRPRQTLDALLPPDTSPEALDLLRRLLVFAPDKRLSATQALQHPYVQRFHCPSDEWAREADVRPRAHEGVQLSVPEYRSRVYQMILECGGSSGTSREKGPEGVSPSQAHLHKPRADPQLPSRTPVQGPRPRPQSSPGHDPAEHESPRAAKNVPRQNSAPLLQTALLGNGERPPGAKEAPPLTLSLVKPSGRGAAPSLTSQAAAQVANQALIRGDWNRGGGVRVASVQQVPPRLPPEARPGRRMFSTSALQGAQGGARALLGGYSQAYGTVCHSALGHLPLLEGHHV
As to the kind of experiment: Inhibition of ERK8 assessed as residual enzyme activity at 10 uM relative to untreated control. In a few lines: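 Radiometric filter-binding assay at 21 °C for 30 min. Mix: 50 mM Tris/HCl pH 7.5, 0.1 mM EGTA, 0.1% 2-mercaptoethanol, 10 mM Mg acetate and [γ-33P]ATP (800 cpm/pmol) at 5 µM. Stopped with orthophosphoric acid and spotted on P81. Compound at 10 µM; activity given as % remaining versus no-inhibitor control, duplicates. Kinases human full-length unless noted.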

Assay [3] concerns the target Serine/threonine-protein kinase PAK 5 (Homo sapiens) (UniProt Q9P286). As to the kind of experiment: Inhibition of PAK5 assessed as residual enzyme activity at 10 uM relative to untreated control. The essentials:
(§1)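 Kinases of human origin, except CK1δ, which is rat. Run in 50 mM Tris/HCl pH 7.5, 0.1 mM EGTA, 0.1% 2-mercaptoethanol and 10 mM Mg acetate, with [γ-33P]ATP at 20 µM, 30 min at 21 °C. Acid-stopped and captured on P81 filters. Compound tested at 10 µM; residual % of uninhibited control, duplicate determinations.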

Assay [4] concerns the target Proto-oncogene tyrosine-protein kinase Src (Homo sapiens) (UniProt P12931). As to the kind of experiment: Inhibition of Src assessed as residual enzyme activity at 10 uM relative to untreated control.
Assay [5] deals with Myosin light chain kinase, smooth muscle (Homo sapiens) (UniProt Q15746). As to the kind of experiment: Inhibition of smMLCK assessed as residual enzyme activity at 10 uM relative to untreated control.
Assay [6] in a line: Inhibition of PHK assessed as residual enzyme activity at 10 uM relative to untreated control.
Assay [7] addresses Cyclin-dependent kinase 2/cyclin A (Homo sapiens) (UniProt P24941+P20248+P78396). Briefly: Inhibition of CDK2/Cyclin A assessed as residual enzyme activity at 10 uM relative to untreated control. It counts as protein-complex assay. In a few lines: as §1
The target in assay [8] is Maternal embryonic leucine zipper kinase (Homo sapiens) (UniProt Q14680). As to the kind of experiment: Inhibition of MELK assessed as residual enzyme activity at 10 uM relative to untreated control. In a few lines:
(§2)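 Assayed with [γ-33P]ATP at 50 µM and 10 mM Mg acetate in 50 mM Tris/HCl pH 7.5, 0.1 mM EGTA, 0.1% 2-mercaptoethanol, 30 min, 21 °C. Phosphoric acid stop, P81 filter capture. ERK2 and Lck are mouse; AMPK is rat. 10 µM compound; % activity remaining relative to control without inhibitor, duplicates.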

The target of assay [9] is Serine/threonine-protein kinase Nek6 (Homo sapiens) (UniProt Q9HC98). Briefly: Inhibition of NEK6 assessed as residual enzyme activity at 10 uM relative to untreated control. The essentials: as §2
Chain of Serine/threonine-protein kinase Nek6 (Homo sapiens) (Q9HC98 whole entry): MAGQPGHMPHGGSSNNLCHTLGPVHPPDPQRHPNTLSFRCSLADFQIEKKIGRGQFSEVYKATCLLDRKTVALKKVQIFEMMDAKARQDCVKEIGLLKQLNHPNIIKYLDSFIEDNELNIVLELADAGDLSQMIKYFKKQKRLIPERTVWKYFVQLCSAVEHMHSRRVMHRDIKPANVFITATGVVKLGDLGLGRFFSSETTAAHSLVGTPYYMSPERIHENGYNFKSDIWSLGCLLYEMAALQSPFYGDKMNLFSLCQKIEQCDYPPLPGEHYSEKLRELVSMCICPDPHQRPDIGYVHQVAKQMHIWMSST
The target in assay [10] is Serine/threonine-protein kinase Nek7 (Homo sapiens) (UniProt Q8TDX7). As to the kind of experiment: Inhibition of NEK7 assessed as residual enzyme activity at 10 uM relative to untreated control. In a few lines: as §1
Chain of Serine/threonine-protein kinase Nek7 (Homo sapiens) (Q8TDX7 whole entry, looked up): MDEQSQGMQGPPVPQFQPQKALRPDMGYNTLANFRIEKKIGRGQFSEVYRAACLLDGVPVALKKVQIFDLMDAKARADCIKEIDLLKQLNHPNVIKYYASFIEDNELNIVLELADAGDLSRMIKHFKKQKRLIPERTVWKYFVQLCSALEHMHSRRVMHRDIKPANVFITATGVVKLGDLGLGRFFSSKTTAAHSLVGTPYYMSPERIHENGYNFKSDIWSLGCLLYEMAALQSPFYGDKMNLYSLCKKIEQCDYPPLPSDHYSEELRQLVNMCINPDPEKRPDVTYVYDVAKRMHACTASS
The target of assay [11] is T2, Serine/threonine-protein kinase 3 (Homo sapiens) (UniProt Q13188).
T2 sequence (whole entry): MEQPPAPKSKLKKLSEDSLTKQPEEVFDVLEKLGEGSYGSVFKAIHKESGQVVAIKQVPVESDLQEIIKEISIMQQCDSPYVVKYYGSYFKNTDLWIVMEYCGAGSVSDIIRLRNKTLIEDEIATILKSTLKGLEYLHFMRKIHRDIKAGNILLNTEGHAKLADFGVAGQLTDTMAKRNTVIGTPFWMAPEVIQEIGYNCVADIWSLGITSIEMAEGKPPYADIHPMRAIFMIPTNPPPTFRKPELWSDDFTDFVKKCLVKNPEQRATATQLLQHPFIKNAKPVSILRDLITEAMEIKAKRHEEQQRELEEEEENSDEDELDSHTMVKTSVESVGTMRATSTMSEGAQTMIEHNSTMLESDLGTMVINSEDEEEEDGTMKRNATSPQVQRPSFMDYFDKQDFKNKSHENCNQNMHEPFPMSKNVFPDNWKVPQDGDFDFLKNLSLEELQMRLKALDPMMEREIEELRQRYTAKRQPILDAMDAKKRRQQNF
As to the kind of experiment: Inhibition of MST2 assessed as residual enzyme activity at 10 uM relative to untreated control. In a few lines:
as §1

Assay [12] has as its target Ribosomal protein S6 kinase beta-1 (Homo sapiens) (UniProt P23443). Briefly: Inhibition of S6K1 assessed as residual enzyme activity at 10 uM relative to untreated control. In a few lines:
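Buffer Tris/HCl pH 7.5, EGTA and 2-mercaptoethanol. 30 min at 21 °C, compound at 10 µM. P81 filter read-out. Residual activity versus control, duplicates.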

For assay [13], the system named is ROCK2 (Rattus norvegicus). As to the kind of experiment: Inhibition of ROCK2 assessed as residual enzyme activity at 10 uM relative to untreated control.

Chain of Serine/threonine-protein kinase PAK 5 (Homo sapiens) (Q9P286 whole entry, looked up): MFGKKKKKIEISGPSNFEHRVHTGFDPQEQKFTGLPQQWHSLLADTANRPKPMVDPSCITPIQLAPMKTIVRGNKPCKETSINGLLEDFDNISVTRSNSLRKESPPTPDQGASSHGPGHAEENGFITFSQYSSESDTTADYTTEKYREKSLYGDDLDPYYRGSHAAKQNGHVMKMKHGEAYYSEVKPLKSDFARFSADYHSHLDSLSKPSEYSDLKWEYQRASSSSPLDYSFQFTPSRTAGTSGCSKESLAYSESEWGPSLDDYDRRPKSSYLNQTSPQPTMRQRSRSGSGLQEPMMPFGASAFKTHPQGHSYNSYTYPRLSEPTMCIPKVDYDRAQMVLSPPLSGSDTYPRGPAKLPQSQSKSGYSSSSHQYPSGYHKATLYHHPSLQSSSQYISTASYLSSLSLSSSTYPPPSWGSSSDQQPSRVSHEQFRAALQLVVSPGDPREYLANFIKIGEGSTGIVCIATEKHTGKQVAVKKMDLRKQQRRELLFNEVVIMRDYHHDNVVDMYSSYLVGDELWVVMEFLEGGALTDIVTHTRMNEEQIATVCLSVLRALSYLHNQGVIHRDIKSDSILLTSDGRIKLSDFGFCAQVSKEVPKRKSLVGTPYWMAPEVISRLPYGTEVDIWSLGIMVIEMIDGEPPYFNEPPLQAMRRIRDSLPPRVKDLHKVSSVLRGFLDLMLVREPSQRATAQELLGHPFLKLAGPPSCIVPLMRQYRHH
Chain of Proto-oncogene tyrosine-protein kinase Src (Homo sapiens) (P12931 2-536 limits assumed): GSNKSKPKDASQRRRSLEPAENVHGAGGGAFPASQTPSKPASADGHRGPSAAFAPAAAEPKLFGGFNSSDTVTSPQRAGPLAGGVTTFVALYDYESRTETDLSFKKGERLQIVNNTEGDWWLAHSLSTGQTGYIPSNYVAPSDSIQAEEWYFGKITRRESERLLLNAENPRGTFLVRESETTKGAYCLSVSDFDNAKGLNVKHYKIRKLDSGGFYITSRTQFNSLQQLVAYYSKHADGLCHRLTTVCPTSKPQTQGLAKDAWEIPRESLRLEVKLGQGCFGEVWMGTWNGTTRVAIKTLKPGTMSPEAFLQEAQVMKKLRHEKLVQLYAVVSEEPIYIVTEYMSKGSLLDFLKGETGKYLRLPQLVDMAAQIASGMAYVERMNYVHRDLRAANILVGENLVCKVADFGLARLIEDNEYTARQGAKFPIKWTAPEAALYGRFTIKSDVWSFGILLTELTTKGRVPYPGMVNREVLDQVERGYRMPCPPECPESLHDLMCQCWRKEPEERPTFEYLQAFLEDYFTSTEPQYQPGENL
Chain of Maternal embryonic leucine zipper kinase (Homo sapiens) (Q14680 whole entry, looked up): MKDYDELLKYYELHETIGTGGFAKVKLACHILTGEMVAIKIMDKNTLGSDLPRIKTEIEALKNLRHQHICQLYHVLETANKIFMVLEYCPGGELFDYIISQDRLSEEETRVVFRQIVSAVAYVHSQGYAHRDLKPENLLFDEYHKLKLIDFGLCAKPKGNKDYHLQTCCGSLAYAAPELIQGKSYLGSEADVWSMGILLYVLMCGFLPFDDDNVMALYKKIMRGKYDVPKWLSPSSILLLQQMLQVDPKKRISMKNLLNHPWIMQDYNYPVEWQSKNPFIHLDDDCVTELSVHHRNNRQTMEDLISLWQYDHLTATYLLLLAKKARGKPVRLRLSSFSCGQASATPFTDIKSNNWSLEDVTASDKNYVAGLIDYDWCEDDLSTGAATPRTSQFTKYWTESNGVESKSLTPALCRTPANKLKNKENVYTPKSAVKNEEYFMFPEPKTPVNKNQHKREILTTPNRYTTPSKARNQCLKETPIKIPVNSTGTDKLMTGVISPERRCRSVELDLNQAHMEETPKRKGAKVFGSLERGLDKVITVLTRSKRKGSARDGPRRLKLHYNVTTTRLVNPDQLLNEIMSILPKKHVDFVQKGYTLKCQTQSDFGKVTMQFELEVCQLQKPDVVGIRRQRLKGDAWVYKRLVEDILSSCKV
Chain of Mitogen-activated protein kinase 14 (Homo sapiens) (Q16539 whole entry): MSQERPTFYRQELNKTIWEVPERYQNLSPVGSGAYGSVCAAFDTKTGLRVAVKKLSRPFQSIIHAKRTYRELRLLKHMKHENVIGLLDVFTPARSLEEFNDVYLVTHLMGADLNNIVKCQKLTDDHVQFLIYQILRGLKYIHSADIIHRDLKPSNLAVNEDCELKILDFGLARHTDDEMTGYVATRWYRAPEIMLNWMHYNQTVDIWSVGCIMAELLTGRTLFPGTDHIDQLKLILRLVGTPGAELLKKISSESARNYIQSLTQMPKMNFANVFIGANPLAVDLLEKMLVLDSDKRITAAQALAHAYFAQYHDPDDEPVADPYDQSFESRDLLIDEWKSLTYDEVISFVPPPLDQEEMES
Chain of Ribosomal protein S6 kinase beta-1 (Homo sapiens) (P23443 whole entry, looked up): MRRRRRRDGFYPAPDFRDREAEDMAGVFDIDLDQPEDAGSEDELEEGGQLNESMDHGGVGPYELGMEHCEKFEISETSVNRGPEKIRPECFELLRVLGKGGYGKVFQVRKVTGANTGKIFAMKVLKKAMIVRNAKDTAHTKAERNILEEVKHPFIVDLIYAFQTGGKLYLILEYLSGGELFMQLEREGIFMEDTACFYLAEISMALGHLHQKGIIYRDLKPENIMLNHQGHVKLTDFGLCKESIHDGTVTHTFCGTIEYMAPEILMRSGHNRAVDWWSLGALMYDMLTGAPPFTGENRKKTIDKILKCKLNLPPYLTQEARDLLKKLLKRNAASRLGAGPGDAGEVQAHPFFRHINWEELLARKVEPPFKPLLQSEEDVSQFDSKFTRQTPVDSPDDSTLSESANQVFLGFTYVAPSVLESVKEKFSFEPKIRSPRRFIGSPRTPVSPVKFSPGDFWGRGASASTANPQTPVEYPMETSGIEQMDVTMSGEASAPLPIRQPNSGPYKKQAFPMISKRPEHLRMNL

Consider `O=Cc1c[nH]c2c1ccc1c3ccccc3[nH]c12`, for which the Activity in assay [1] is 102%; in assay [2], 20%; in assay [3], 87%; in assay [4], 85%; in [5], 60%; in assay [6], 33%. Besides, the Activity in assay [7] was found to be 74%; in [8], 61%; in assay [9] it was 78%; in assay [10], 89%; in assay [11], 63%.

Consider `c1ccc2c(c1)[nH]c1c3cc[nH]c3ccc21`, for which the Activity in assay [1] turned out to be 115%; in assay [2], 47%; in assay [3], 99%; in assay [4], 102%; in [12], 87%; in [5] it was 82%. Further, the Activity came out at 71% in assay [6]; 95% in assay [7]; 82% in [8]; 71% in assay [9]; 92% in [10]; 77% in [11]. Moreover, the Activity in assay [13] is 89%.

Regarding `O=Cc1c[nH]c2ccc3c4ccccc4[nH]c3c12`, the Activity in assay [1] is 108%; in assay [2], 112%; in [3], 96%; in [4], 99%; in assay [12], 82%; in assay [5], 91%. Also, the Activity in [6] came to 88%; in [7], 109%; in assay [8] it was 89%; in assay [9] it was 86%; in assay [10] it was 95%; in assay [11], 96%. In assay [13], the Activity worked out at 86%.

Regarding `c1ccc2c(c1)[nH]c1c2ccc2cc[nH]c21`, the Activity in assay [1] turned out to be 108%; in assay [2] it was 55%; in assay [3], 82%; in assay [4], 98%; in assay [12], 89%; in assay [5], 86%. Also, the Activity in [6] was 90%; in [7], 97%; in [8] it was 93%; in assay [9] it was 90%; in assay [10] it was 96%; in assay [11], 82%. For the same compound, the Activity in assay [13] is 86%.
